Measured values: ChEMBL document CHEMBL1122415, “Folate antagonists. 20. Synthesis and antitumor and antimalarial properties of trimetrexate and related 6-[(phenylamino)methyl]-2,4-quinazolinediamines” (1983)
Where “and” joins values, the source holds several entries; their conditions need not be identical. Identical values can stand only once.

Legend:
Plasmodium berghei [1] = assay: Antimalarial effect against trophozoite-induced Plasmodium berghei in mice (Mus musculus) after subcutaneous dose of 10 mg/kg; assay type: functional
L1210 = assay: Molar concentration required to reduce the number of L1210 cells by 50% after incubation for 2 days; assay type: functional, Mus musculus; conditions: read-out: ID50 (the source's name)
Summary of the method: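 L1210 leukemia cells in tissue culture exposed to drug for 2 days. ID50 is the molar concentration that reduces L1210 cell number by 50%. Mithramycin is the reference drug.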

Plasmodium berghei [2] = assay: Antimalarial effect against trophozoite-induced Plasmodium berghei in mice (Mus musculus) at 40 mg/kg subcutaneous dose; assay type: functional
Plasmodium berghei [3] = assay: Antimalarial effect against trophozoite-induced Plasmodium berghei in mice (Mus musculus) at 320 mg/kg subcutaneous dose; assay type: functional
Plasmodium berghei [4] = assay: Antimalarial effect against trophozoite-induced Plasmodium berghei in mice (Mus musculus) at 20 mg/kg subcutaneous dose; assay type: functional
Mus musculus [5] = assay: Antimalarial effect against trophozoite-induced Plasmodium berghei in mice (Mus musculus) after subcutaneous administration dose of 640 mg/kg; assay type: functional
Mus musculus [6] = species on record: Mus musculus; assay: Daily dose required for 90% parasitaemia in trophozoite induced Plasmodium berghei in 21 mice; assay type: functional
Summary of the method: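 Oral suppressive test in mice against a normal drug-sensitive P. berghei strain. Drug given continuously in the diet for six consecutive days, with doses as free base equivalent. SD90 is the daily dose (mg/kg) giving 90% suppression of parasitemia versus control mice, estimated graphically on semilog paper.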

Plasmodium berghei [7] = assay: Antimalarial effect against trophozoite-induced Plasmodium berghei in mice (Mus musculus) at 80 mg/kg subcutaneous dose; assay type: functional
Plasmodium berghei [8] = assay: Antimalarial effect against trophozoite-induced Plasmodium berghei in mice (Mus musculus) after subcutaneous dose of 160 mg/kg; assay type: functional
Mus musculus [9] = assay: Antimalarial effect against trophozoite-induced Plasmodium berghei in mice (Mus musculus) after subcutaneous after 60 days; assay type: functional
Mus musculus [10] = assay: Antimalarial effect against trophozoite-induced Plasmodium berghei in mice (Mus musculus) after subcutaneous administration dose of 40 mg/kg; 1 survival after 60 days; assay type: functional
Plasmodium berghei [11] = assay: Antimalarial effect against trophozoite-induced Plasmodium berghei in mice (Mus musculus) at 5 mg/kg subcutaneous dose; assay type: functional
Mus musculus [12] = assay: Antimalarial effect against trophozoite-induced Plasmodium berghei in mice (Mus musculus) after subcutaneous administration dose of 20 mg/kg; 2 survived after 60 days of postinfection; assay type: functional
Mus musculus [13] = assay: Antimalarial effect against trophozoite-induced Plasmodium berghei in mice (Mus musculus) after subcutaneous administration dose of 2.5 mg/kg; assay type: functional
Mus musculus [14] = assay: Antimalarial effect against trophozoite-induced Plasmodium berghei in mice (Mus musculus) after subcutaneous administration dose of 40 mg/kg; 3 survived after 60 days of post infection; assay type: functional
Mus musculus [15] = assay: Antimalarial effect against trophozoite-induced Plasmodium berghei in mice (Mus musculus) after subcutaneous administration dose of 160 mg/kg; 4 survived after 60 days; assay type: functional
Mus musculus [16] = assay: Antimalarial effect against trophozoite-induced Plasmodium berghei in mice (Mus musculus) after subcutaneous administration dose of 80 mg/kg; 1 survived after 60 days; assay type: functional
Mus musculus [17] = assay: Antimalarial effect against trophozoite-induced Plasmodium berghei in mice (Mus musculus) after subcutaneous administration dose of 320 mg/kg; 3 survived after 60 days of postinfection; assay type: functional
Plasmodium berghei [18] = assay: Change in mean survival time of Trophozoite-induced Plasmodium berghei infected mice (Mus musculus) after 160 mg/kg subcutaneous dose; 60 days survival; assay type: functional
Mus musculus [19] = assay: Antimalarial effect against trophozoite-induced Plasmodium berghei in mice (Mus musculus) after subcutaneous administration dose of 80 mg/kg; 1 survived after 60 days of postinfection; assay type: functional
Mus musculus [20] = assay: Antimalarial effect against trophozoite-induced Plasmodium berghei in mice (Mus musculus) after subcutaneous administration dose of 160 mg/kg; 3 survived after 60 days of postinfection; assay type: functional; conditions: 160 mg/kg

Structure (SMILES) | Delta MST (Plasmodium berghei [1]) | IC50 (L1210; Mus musculus, L1210, 48 h) | IC50 (L1210) | Delta MST (Plasmodium berghei [2]) | Delta MST (Plasmodium berghei [3]; 320 mg/kg) | Delta MST (Plasmodium berghei [4]; 20 mg/kg) | SD90 (Mus musculus [6]) | Delta MST (Plasmodium berghei [8]; 160 mg/kg) | Delta MST (Plasmodium berghei [2]; 40 mg/kg) | Delta MST (Plasmodium berghei [4]) | other results
CC(=O)O.Nc1nc(N)c2cc(CNc3cccc(Cl)c3)ccc2n1.O.O | 0.3 days | 46 nM | 70 nM | 1.7 days | 20.6 days and 16.4 days and 8.7 days | 0.7 days and 0.5 days | 8.5 mg/kg/day | – | – | – | Delta MST (Mus musculus [5]): 9.9 days; Delta MST (Plasmodium berghei [7]): 3.3 days
CC(=O)O.Nc1nc(N)c2cc(CN(N=O)c3ccc(Cl)c4ccccc34)ccc2n1 | 0.3 days | 130 nM | 170 nM | – | 14.7 days and 14.9 days | 0.7 days and 0.5 days | – | 12.9 days and 13.1 days | 2.9 days and 2.7 days | – | Delta MST (Plasmodium berghei [7]; 80 mg/kg): 5.7 days and 5.9 days
CC1(C)N=C(N)N=C(N)N1c1ccc(Cl)cc1.Cl [CHLORCYCLOGUANIL HYDROCHLORIDE] | 4.9 days | – | – | – | – | – | – | – | – | 7.9 days | Delta MST (Mus musculus [9]): 21.6 days; Delta MST (Mus musculus [10]): 13.4 days
Nc1nc(N)c2cc(N(Cc3ccc(Cl)c(Cl)c3)N=O)ccc2n1 | – | – | – | – | – | – | – | – | – | – | Delta MST (Plasmodium berghei [1]; 10 mg/kg): 7.5 days and 9.9 days; Delta MST (Plasmodium berghei [11]): 2.9 days; Delta MST (Mus musculus [12]): 20.9 days
Nc1nc(N)c2c(Cl)c(CN(C=O)c3ccc(Cl)c(Cl)c3)ccc2n1 | 7.9 days | – | – | 21.9 days | – | 21.9 days and 21.6 days | – | – | – | – | Delta MST (Mus musculus [13]; 2.5 mg/kg): 4.1 days and 3.1 days; Delta MST (Mus musculus [14]): 23.9 days; Delta MST (Plasmodium berghei [7]): 24.4 days
Nc1nc(N)c2c(Cl)c(CN(N=O)c3ccc(Cl)c(Cl)c3)ccc2n1 | 3.5 days | – | – | 8.1 days | – | 6.1 days and 6.3 days | – | – | – | – | Delta MST (Mus musculus [15]): 21.9 days; Delta MST (Mus musculus [16]): 13.4 days
CC(=O)O.Nc1nc(N)c2cc(CNc3cccc(Br)c3)ccc2n1 | 0.4 days | 86 nM | 71 nM | 3.1 days | 9.2 days and 9.8 days | 1.5 days and 1.8 days | 9 mg/kg/day | – | – | – | Delta MST (Plasmodium berghei [8]): 9.2 days; Delta MST (Mus musculus [17]): 9.2 days; Delta MST (Plasmodium berghei [7]; 80 mg/kg): 8.8 days and 10.2 days and 3.6 days
CC(=O)O.Cc1c(CNc2ccc(Cl)cc2)ccc2nc(N)nc(N)c12 | – | 1.9 nM | – | – | – | – | 0.088 mg/kg/day | – | – | 20.9 days | Delta MST (Plasmodium berghei [1]; 10 mg/kg): 19.8 days and 25.9 days and 8.8 days; Delta MST (Plasmodium berghei [11]): 8.7 days; Delta MST (Mus musculus [13]): 0.7 days
Nc1nc(N)c2cc(CN(C=O)c3ccc4cc(Cl)ccc4c3)ccc2n1 | – | 250 nM | 150 nM | – | 13.9 days and 13.7 days and 10.7 days | 0.5 days and 0.3 days | – | 10.9 days and 4.1 days | 1.5 days and 0.5 days | – | Delta MST (Mus musculus [5]): 16.9 days
CC(=O)O.Cc1c(CNc2ccc(Cl)c(Cl)c2)ccc2nc(N)nc(N)c12 | – | 8.4 nM | 4.3 nM | 29.8 days | – | – | 0.33 mg/kg/day | – | – | 15.9 days | Delta MST (Plasmodium berghei [11]): 8.6 days; Delta MST (Mus musculus [12]): 15.8 days; Delta MST (Mus musculus [13]; 2.5 mg/kg): 7.2 days and 4 days
Nc1nc(N)c2cc(CN(C=O)c3ccc(Cl)c(C(F)(F)F)c3)ccc2n1 | 0.3 days | – | – | – | 12.5 days and 12.3 days | – | – | 7.5 days and 6.3 days | 1.5 days and 1.7 days | 0.3 days | Delta MST (Mus musculus [5]): 9.9 days
CC(=O)O.Nc1nc(N)c2cc(CNc3ccc(Cl)c(C(F)(F)F)c3)ccc2n1.O.O | – | – | – | – | – | – | – | – | 10.5 days and 4.9 days | 5.1 days | Delta MST (Plasmodium berghei [1]; 10 mg/kg): 4.9 days and 2.7 days; Delta MST (Plasmodium berghei [18]): 23.9 days; Delta MST (Plasmodium berghei [3]): 29.9 days; Delta MST (Plasmodium berghei [7]; 80 mg/kg): 27.2 days and 10.3 days
CC(=O)O.Nc1nc(N)c2cc(CNc3ccc(Cl)c(Cl)c3)ccc2n1.O.O | 1.8 days | – | 18 nM and 23 nM and 67 nM | – | – | – | 0.92 mg/kg/day | 18.8 days and 19.8 days | 11.2 days and 5.8 days | 5.8 days | Delta MST (Mus musculus [19]): 11.8 days; Delta MST (Mus musculus [13]; 2.5 mg/kg): 0.4 days and 0.2 days; Delta MST (Mus musculus [20]): 11.8 days and 12.1 days
